In ChEMBL document CHEMBL3997769, “Discovery and preclinical evaluation of 7-benzyl-N-(substituted)-pyrrolo[3,2-d]pyrimidin-4-amines as single agents with microtubule targeting effects along with triple-acting angiokinase inhibition as antitumor agents” (Bioorg Med Chem, 2017):

Assays:
Hs-578T = assay: Growth inhibition of human Hs578T cells incubated for 48 hrs by sulforhodamine B assay; format: functional
OVCAR-3 = assay: Growth inhibition of human OVCAR3 cells incubated for 48 hrs by sulforhodamine B assay; format: functional; conditions: OVCAR-3, 48 h
OVCAR-5 = assay: Growth inhibition of human OVCAR5 cells incubated for 48 hrs by sulforhodamine B assay; format: functional; conditions: OVCAR-5, 48 h
MCF7 = assay: Growth inhibition of human MCF7 cells incubated for 48 hrs by sulforhodamine B assay; format: functional; conditions: MCF7, 48 h
TK-10 = assay: Growth inhibition of human TK10 cells incubated for 48 hrs by sulforhodamine B assay; format: functional; conditions: TK-10, 48 h
COLO 205 = assay: Growth inhibition of human COLO205 cells incubated for 48 hrs by sulforhodamine B assay; format: functional; conditions: COLO 205, 48 h
M14 = assay: Growth inhibition of human M14 cells incubated for 48 hrs by sulforhodamine B assay; format: functional; conditions: M14, 48 h
HCC 2998 = assay: Growth inhibition of human HCC2998 cells incubated for 48 hrs by sulforhodamine B assay; format: functional; conditions: HCC 2998, 48 h
NCI-H522 = assay: Growth inhibition of human NCI-H522 cells incubated for 48 hrs by sulforhodamine B assay; format: functional; conditions: NCI-H522, 48 h
MDA-MB-435 = assay: Growth inhibition of human MDA-MB-435 cells incubated for 48 hrs by sulforhodamine B assay; format: functional; conditions: MDA-MB-435, 48 h
OVCAR-8 = assay: Growth inhibition of human OVCAR8 cells incubated for 48 hrs by sulforhodamine B assay; format: functional; conditions: OVCAR-8, 48 h
HeLa = assay: Growth inhibition of human HeLa cells measured after 96 hrs by sulforhodamine B assay; format: functional, cell-based
Summary of the method: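 Exposed 96 h to varying compound concentrations in 0.5% DMSO. Cell protein measured by sulforhodamine B; IC50 = concentration halving the increase in cell protein versus untreated cultures.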

MDA-MB-231 = assay: Growth inhibition of human MDA-MB-231 cells incubated for 48 hrs by sulforhodamine B assay; format: functional; conditions: MDA-MB-231, 48 h
KM12 = assay: Growth inhibition of human KM12 cells incubated for 48 hrs by sulforhodamine B assay; format: functional; conditions: KM12, 48 h
IGROV-1 = assay: Growth inhibition of human IGROV1 cells incubated for 48 hrs by sulforhodamine B assay; format: functional; conditions: IGROV-1, 48 h
NCI-H460 = assay: Growth inhibition of human NCI-H460 cells incubated for 48 hrs by sulforhodamine B assay; format: functional; conditions: NCI-H460, 48 h
HCT-15 = assay: Growth inhibition of human HCT15 cells incubated for 48 hrs by sulforhodamine B assay; format: functional; conditions: HCT-15, 48 h
Bos taurus = organism: Bos taurus; assay: Displacement of [3H]colchicine from bovine brain tubulin at 5 uM measured after 10 mins by liquid scintillation counting method relative to control
OVCAR-4 = assay: Growth inhibition of human OVCAR4 cells incubated for 48 hrs by sulforhodamine B assay; format: functional; conditions: OVCAR-4, 48 h
Malme-3M = assay: Growth inhibition of human MALME-3M cells incubated for 48 hrs by sulforhodamine B assay; format: functional
786-0 = assay: Growth inhibition of human 786-0 cells incubated for 48 hrs by sulforhodamine B assay; format: functional; conditions: 786-0, 48 h
SF-295 = assay: Growth inhibition of human SF295 cells incubated for 48 hrs by sulforhodamine B assay; format: functional; conditions: SF-295, 48 h
SN12C = assay: Growth inhibition of human SN12C cells incubated for 48 hrs by sulforhodamine B assay; format: functional
T47D = assay: Growth inhibition of human T47D cells incubated for 48 hrs by sulforhodamine B assay; format: functional
U-251 = assay: Growth inhibition of human U251 cells incubated for 48 hrs by sulforhodamine B assay; format: functional; conditions: U-251, 48 h
HOP-92 = assay: Growth inhibition of human HOP92 cells incubated for 48 hrs by sulforhodamine B assay; format: functional; conditions: HOP-92, 48 h
SNB-75 = assay: Growth inhibition of human SNB75 cells incubated for 48 hrs by sulforhodamine B assay; format: functional; conditions: SNB-75, 48 h
ACHN = assay: Growth inhibition of human ACHN cells incubated for 48 hrs by sulforhodamine B assay; format: functional
CCRF-CEM = assay: Growth inhibition of human CCRF-CEM cells incubated for 48 hrs by sulforhodamine B assay; format: functional
UACC-62 = assay: Growth inhibition of human UACC62 cells incubated for 48 hrs by sulforhodamine B assay; format: functional; conditions: UACC-62, 48 h
RPMI-8226 = assay: Growth inhibition of human RPMI8226 cells incubated for 48 hrs by sulforhodamine B assay; format: functional; conditions: RPMI-8226, 48 h
SNB-19 = assay: Growth inhibition of human SNB19 cells incubated for 48 hrs by sulforhodamine B assay; format: functional; conditions: SNB-19, 48 h
UO-31 = assay: Growth inhibition of human UO31 cells incubated for 48 hrs by sulforhodamine B assay; format: functional; conditions: UO-31, 48 h
A549 = assay: Growth inhibition of human A549/ATCC cells incubated for 48 hrs by sulforhodamine B assay; format: functional; conditions: A549, 48 h
LOX IMVI = assay: Growth inhibition of human LOXIMVI cells incubated for 48 hrs by sulforhodamine B assay; format: functional
DU-145 = assay: Growth inhibition of human DU145 cells incubated for 48 hrs by sulforhodamine B assay; format: functional; conditions: DU-145, 48 h
SF-539 = assay: Growth inhibition of human SF539 cells incubated for 48 hrs by sulforhodamine B assay; format: functional; conditions: SF-539, 48 h
NCI/ADR-RES = assay: Growth inhibition of human NCI/ADR-RES cells incubated for 48 hrs by sulforhodamine B assay; format: functional
SF-268 = assay: Growth inhibition of human SF268 cells incubated for 48 hrs by sulforhodamine B assay; format: functional; conditions: SF-268, 48 h
EKVX = assay: Growth inhibition of human EKVX cells incubated for 48 hrs by sulforhodamine B assay; format: functional
NCI-H23 = assay: Growth inhibition of human NCI-H23 cells incubated for 48 hrs by sulforhodamine B assay; format: functional; conditions: NCI-H23, 48 h
MDA-MB-468 = assay: Growth inhibition of human MDA-MB-468 cells incubated for 48 hrs by sulforhodamine B assay; format: functional; conditions: MDA-MB-468, 48 h
NCI-H226 = assay: Growth inhibition of human NCI-H226 cells incubated for 48 hrs by sulforhodamine B assay; format: functional; conditions: NCI-H226, 48 h
K562 = assay: Growth inhibition of human K562 cells incubated for 48 hrs by sulforhodamine B assay; format: functional; conditions: K562, 48 h
A498 = assay: Growth inhibition of human A498 cells incubated for 48 hrs by sulforhodamine B assay; format: functional; conditions: A498, 48 h
HOP-62 = assay: Growth inhibition of human HOP62 cells incubated for 48 hrs by sulforhodamine B assay; format: functional; conditions: HOP-62, 48 h
CAKI-1 = assay: Growth inhibition of human Caki1 cells incubated for 48 hrs by sulforhodamine B assay; format: functional; conditions: CAKI-1, 48 h
SK-OV-3 = assay: Growth inhibition of human SKOV3 cells incubated for 48 hrs by sulforhodamine B assay; format: functional; conditions: SK-OV-3, 48 h
SK-MEL-5 = assay: Growth inhibition of human SK-MEL-5 cells incubated for 48 hrs by sulforhodamine B assay; format: functional; conditions: SK-MEL-5, 48 h
HCT-116 = assay: Growth inhibition of human HCT116 cells incubated for 48 hrs by sulforhodamine B assay; format: functional; conditions: HCT-116, 48 h
HL-60(TB) = assay: Growth inhibition of human HL-60(TB) cells incubated for 48 hrs by sulforhodamine B assay; format: functional; conditions: HL-60, 48 h
BT-549 = assay: Growth inhibition of human BT549 cells incubated for 48 hrs by sulforhodamine B assay; format: functional; conditions: BT-549, 48 h
SW-620 = assay: Growth inhibition of human SW620 cells incubated for 48 hrs by sulforhodamine B assay; format: functional; conditions: SW-620, 48 h
NCI-H322M = assay: Growth inhibition of human NCI-H322M cells incubated for 48 hrs by sulforhodamine B assay; format: functional
MOLT-4 = assay: Growth inhibition of human MOLT4 cells incubated for 48 hrs by sulforhodamine B assay; format: functional; conditions: MOLT-4, 48 h
SK-MEL-28 = assay: Growth inhibition of human SK-MEL-28 cells incubated for 48 hrs by sulforhodamine B assay; format: functional; conditions: SK-MEL-28, 48 h
RXF 393 = assay: Growth inhibition of human RXF393 cells incubated for 48 hrs by sulforhodamine B assay; format: functional; conditions: RXF 393, 48 h
SR = assay: Growth inhibition of human SR cells incubated for 48 hrs by sulforhodamine B assay; format: functional
UACC-257 = assay: Growth inhibition of human UACC257 cells incubated for 48 hrs by sulforhodamine B assay; format: functional; conditions: UACC-257, 48 h
[1] = Inhibition of bovine brain tubulin assembly preincubated for 15 mins followed by GTP addition measured for 20 mins by spectrophotometric method; design: species or system Bos taurus

## COc1ccc2c(c1)CCCN2c1nc(C)nc2c(Cc3ccccc3)c[nH]c12
Hs-578T
  GI50: 582 nM
OVCAR-3
  GI50: 285 nM
OVCAR-5
  GI50: 543 nM
MCF7
  GI50: 248 nM
TK-10
  GI50: 123 nM
COLO 205
  GI50: 232 nM
M14
  GI50: 252 nM
HCC 2998
  GI50: 318 nM
NCI-H522
  GI50: 316 nM
MDA-MB-435
  GI50: 341 nM
OVCAR-8
  GI50: 487 nM
HeLa
  IC50: 250 nM
MDA-MB-231
  GI50: 641 nM
KM12
  GI50: 366 nM
IGROV-1
  GI50: 440 nM
NCI-H460
  GI50: 337 nM
HCT-15
  GI50: 366 nM
Bos taurus
  inhibition: 43%
OVCAR-4
  GI50: 468 nM
Malme-3M
  GI50: 330 nM
786-0
  GI50: 934 nM
SF-295
  GI50: 192 nM
SN12C
  GI50: 618 nM
T47D
  GI50: 128 nM
U-251
  GI50: 316 nM
HOP-92
  GI50: 189 nM
SNB-75
  GI50: 182 nM
ACHN
  GI50: 830 nM
CCRF-CEM
  GI50: 226 nM
UACC-62
  GI50: 659 nM
RPMI-8226
  GI50: 266 nM
SNB-19
  GI50: 549 nM
UO-31
  GI50: 390 nM
A549
  GI50: 406 nM
LOX IMVI
  GI50: 521 nM
DU-145
  GI50: 383 nM
SF-539
  GI50: 260 nM
NCI/ADR-RES
  GI50: 265 nM
SF-268
  GI50: 723 nM
EKVX
  GI50: 463 nM
NCI-H23
  GI50: 320 nM
MDA-MB-468
  GI50: 153 nM
NCI-H226
  GI50: 136 nM
K562
  GI50: 111 nM
A498
  GI50: 197 nM
HOP-62
  GI50: 379 nM
CAKI-1
  GI50: 341 nM
SK-OV-3
  GI50: 423 nM
SK-MEL-5
  GI50: 325 nM
HCT-116
  GI50: 368 nM
HL-60(TB)
  GI50: 222 nM
BT-549
  GI50: 755 nM
SW-620
  GI50: 370 nM
NCI-H322M
  GI50: 362 nM
MOLT-4
  GI50: 345 nM
SK-MEL-28
  GI50: 368 nM
RXF 393
  GI50: 212 nM
SR
  GI50: 922 nM
UACC-257
  GI50: 108 nM

## COc1ccc2c(c1)CCN2c1nc(C)nc2c(Cc3ccccc3)c[nH]c12
[1]
  IC50: > 20000 nM
